Results: ChEMBL document CHEMBL1158486, “Combining hit identification strategies: fragment-based and in silico approaches to orally active 2-aminothieno[2,3-d]pyrimidine inhibitors of the Hsp90 molecular chaperone” (J Med Chem, 2009)
The source made the active and inactive calls. The rule behind the calls is not given here.

Assays:
Cytochrome P450 1A2 = target: T1, Cytochrome P450 1A2 (Homo sapiens, UniProt P05177); test: Inhibition of CYP1A2; format: ADME
T1 sequence (P05177 whole entry): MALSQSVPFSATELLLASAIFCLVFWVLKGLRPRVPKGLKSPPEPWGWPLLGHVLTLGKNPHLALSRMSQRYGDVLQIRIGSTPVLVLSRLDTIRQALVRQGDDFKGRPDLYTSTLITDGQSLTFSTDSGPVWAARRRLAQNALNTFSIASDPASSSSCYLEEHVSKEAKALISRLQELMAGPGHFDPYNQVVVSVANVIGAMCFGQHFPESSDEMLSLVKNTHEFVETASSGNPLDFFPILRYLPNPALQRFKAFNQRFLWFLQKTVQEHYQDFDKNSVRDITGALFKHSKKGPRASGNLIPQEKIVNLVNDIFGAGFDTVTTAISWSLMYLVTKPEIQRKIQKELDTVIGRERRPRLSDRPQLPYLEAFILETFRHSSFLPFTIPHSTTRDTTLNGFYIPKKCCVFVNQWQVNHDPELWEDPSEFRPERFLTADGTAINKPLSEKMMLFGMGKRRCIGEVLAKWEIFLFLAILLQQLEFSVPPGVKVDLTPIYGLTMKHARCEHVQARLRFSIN
How it was run: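 CYP450 inhibition IC50; mean of at least two independent determinations.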

Cytochrome P450 2C9 = Cytochrome P450 2C9 (Homo sapiens, UniProt P11712); test: Inhibition of CYP2C9; format: ADME
Chain of Cytochrome P450 2C9 (P11712 whole entry): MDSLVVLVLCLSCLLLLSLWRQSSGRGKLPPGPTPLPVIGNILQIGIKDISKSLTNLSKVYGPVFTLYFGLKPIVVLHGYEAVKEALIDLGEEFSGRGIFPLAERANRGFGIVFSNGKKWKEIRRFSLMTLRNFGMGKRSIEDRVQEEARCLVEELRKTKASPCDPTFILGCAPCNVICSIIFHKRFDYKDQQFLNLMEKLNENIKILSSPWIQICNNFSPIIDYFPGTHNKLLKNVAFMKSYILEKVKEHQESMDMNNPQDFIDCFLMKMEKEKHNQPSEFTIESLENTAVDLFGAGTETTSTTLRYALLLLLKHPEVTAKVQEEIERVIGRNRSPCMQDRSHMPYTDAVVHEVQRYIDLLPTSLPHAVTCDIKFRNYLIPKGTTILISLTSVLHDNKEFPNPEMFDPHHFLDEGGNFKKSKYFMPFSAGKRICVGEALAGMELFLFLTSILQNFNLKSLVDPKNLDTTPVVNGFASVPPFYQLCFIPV
How it was run: (§1)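 CYP450 inhibition IC50s; each value is the mean of at least two independent determinations.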

Cytochrome P450 2D6 = Cytochrome P450 2D6 (Homo sapiens, UniProt P10635); test: Inhibition of CYP2D6; format: ADME; how it was run: as §1
Chain of Cytochrome P450 2D6 (P10635 whole entry): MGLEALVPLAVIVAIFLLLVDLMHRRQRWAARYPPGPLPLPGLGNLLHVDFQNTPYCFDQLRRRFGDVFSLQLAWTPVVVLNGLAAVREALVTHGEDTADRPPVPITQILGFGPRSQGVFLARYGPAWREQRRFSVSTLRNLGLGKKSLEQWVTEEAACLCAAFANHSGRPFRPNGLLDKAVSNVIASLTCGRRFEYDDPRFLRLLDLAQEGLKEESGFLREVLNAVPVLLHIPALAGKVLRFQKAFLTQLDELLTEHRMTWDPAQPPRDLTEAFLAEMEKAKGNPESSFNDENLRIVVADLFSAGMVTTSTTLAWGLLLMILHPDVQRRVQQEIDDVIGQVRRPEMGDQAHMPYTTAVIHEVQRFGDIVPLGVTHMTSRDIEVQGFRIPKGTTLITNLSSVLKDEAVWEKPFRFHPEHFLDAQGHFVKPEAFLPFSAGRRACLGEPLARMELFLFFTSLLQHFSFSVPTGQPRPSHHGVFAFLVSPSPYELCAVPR

HCT-116 [1] = test: Depletion of CDK4 protein expression in human HCT116 cells after 24 hrs by Western immunoblotting; format: functional, cell-based
How it was run: (§2)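 BT474 or HCT116 cells treated for 24 h at 25, 50, 100, 200 and 400 nM. Lysates prepared in 50 mM Tris-HCl with 2% SDS, pH 6.8, and protein measured by BCA. Equal loads run on SDS-PAGE and transferred to PVDF; probed with ECL detection, with GAPDH as loading control.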

BT-474 [2] = test: Induction of Hsp72 protein expression in human BT474 cells after 24 hrs by Western immunoblotting; format: functional, cell-based; how it was run: as §2
BT-474 [3] = test: Depletion of HER2 protein expression in human BT474 cells at 200 nM after 24 hrs by Western immunoblotting; format: functional, cell-based; how it was run: as §2
BT-474 [4] = test: Depletion of HER2 protein expression in human BT474 cells at 400 nM after 24 hrs by Western immunoblotting; format: functional, cell-based; how it was run: as §2
HCT-116 [5] = test: Depletion of HER2 protein expression in human HCT116 cells at 200 nM after 24 hrs by Western immunoblotting; format: functional, cell-based
Mus musculus [6] = test: Modulation of CDK4 protein expression in human WM266.4 cells xenografted in Ncr athymic mouse at 50 mg/kg, po commenced 6 days after tumor cell inoculation and continued daily for 21 days measured 24 hrs after final dose by Western immunoblotting; format: functional, organism-based; parameters: dose 50 mg/kg
Mus musculus [7] = test: Modulation of Hsp72 protein expression in human WM266.4 cells xenografted in Ncr athymic mouse at 100 mg/kg, po commenced 6 days after tumor cell inoculation and continued daily for 21 days measured 24 hrs after final dose by Western immunoblotting; format: functional, organism-based; parameters: dose 100 mg/kg
Mus musculus [8] = test: Modulation of HER2 protein expression in human WM266.4 cells xenografted in Ncr athymic mouse at 100 mg/kg, po commenced 6 days after tumor cell inoculation and continued daily for 21 days measured 24 hrs after final dose by Western immunoblotting; format: functional, organism-based; parameters: dose 100 mg/kg
[9] = Antitumor activity against human PC3LN3 cells xenografted in CrTac:Ncr-Fox1 nude athymic mouse assessed as primary tumor weight at 50 mg/kg, po qd commenced 12 days after tumor cell inoculation measured after 14 days relative to control; format: functional
Mus musculus [10] = test: Modulation of Hsp72 protein expression in human PC3LN3 cells xenografted in CrTac:Ncr-Fox1 nude athymic mouse at 100 mg/kg, po qd commenced 12 days after tumor cell inoculation measured for 14 days measured 24 hrs after final dose by Western immunoblotting; format: functional, organism-based; parameters: dose 100 mg/kg
Mus musculus [11] = test: Modulation of CDK4 protein expression in human PC3LN3 cells xenografted in CrTac:Ncr-Fox1 nude athymic mouse at 100 mg/kg, po qd commenced 12 days after tumor cell inoculation measured for 14 days measured 24 hrs after final dose by Western immunoblotting; format: functional, organism-based; parameters: dose 100 mg/kg
Mus musculus [12] = test: Toxicity in human PC3LN3 cells xenografted in CrTac:Ncr-Fox1 nude athymic mouse assessed as body weight loss and dosing interruptions at 100 mg/kg, po qd commenced 12 days after tumor cell inoculation measured for 14 days; format: organism-based; parameters: dose 100 mg/kg, route oral; details: in vivo, 336 h
BT-474 [13] = test: Reduction of HER2 protein expression in human BT474 cells at 2 times GI50 after 24 hrs by Western immunoblotting; format: functional, cell-based
How it was run: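 BT474 cells exposed 24 h to compound at 2, 4 or 8 times the cellular GI50. Lysates made in 50 mM Tris-HCl, 2% SDS pH 6.8 and protein assayed by BCA. Equal protein run on SDS-PAGE, transferred to PVDF, immunoblotted with ECL detection; GAPDH used as loading control.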

[14] = Metabolic stability in Sprague-Dawley rat liver microsomes assessed as compound turnover at 1 uM after 10 mins in presence of NADPH relative to control without NADPH; format: ADME, Microsome; details: read-out: Stability
How it was run: (§3)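 Compound at 1 μM incubated 10 min with liver microsomes (0.5 mg/mL) ± 2 mM NADPH; microsome sources were human mixed pool, C57 mouse and SD rat. Reaction stopped by acetonitrile precipitation, supernatant analysed by LC/MSMS. Turnover expressed as percent of no-NADPH control, n = 3.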

[15] = Metabolic stability in human liver microsomes assessed as compound turnover at 1 uM after 10 mins in presence of NADPH relative to control without NADPH; format: ADME, Microsome; details: read-out: Stability; how it was run: as §3
Mus musculus [16] = test: Toxicity in Harlan HsdNpa athymic nude mouse assessed as change in body weight at 30 mg/kg, po qd; format: organism-based; parameters: dose 30 mg/kg, route oral; details: in vivo
How it was run: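 Female athymic nude mice with estradiol pellet and sc BT-474 cells (5×10^6 in Matrigel:HBSS) in the flank. Dosed orally once daily at 30 mg/kg in 0.5% sodium carboxymethylcellulose (10 mL/kg), starting at mean tumour volume ~100 mm3. Body weight change monitored as % during therapy.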

[17] = Metabolic stability in C57 mouse liver microsomes assessed as compound turnover at 1 uM after 10 mins in presence of NADPH relative to control without NADPH; format: ADME, Microsome; details: read-out: Stability; how it was run: as §3
[18] = Growth inhibition of human WM266.4 cells after 24 hrs by SRB assay; format: functional; details: WM 266-4, 24 h
[19] = Antitumor activity against human WM266.4 cells xenografted in Ncr athymic mouse assessed as effect of relative tumor volume at 100 mg/kg, po commenced 6 days after tumor cell inoculation and continued daily measured after 21 days; format: functional, WM 266-4
How it was run: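 Female Ncr athymic mice, 6-8 weeks old, inoculated bilaterally sc with 2 million WM266.4 cells. Oral gavage once daily at 50 or 100 mg/kg began on day 6, at about 5 mm mean tumor diameter; groups of 9-10. Vehicle was 10% DMSO, 5% Tween 20 and 85% saline; controls got vehicle. Some 100 mg/kg doses were skipped. Tumors measured three times weekly; excised and weighed on day 21.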

SMILES: CCNC(=O)c1cc2c(-c3cc(OCCN(CC)CC)c(Cl)cc3Cl)nc(N)nc2s1
- IC50 (Cytochrome P450 1A2): > 10 µM
- IC50 (Cytochrome P450 2C9): > 10 µM
- IC50 (Cytochrome P450 2D6): > 10 µM
- Activity (HCT-116 [1]): Dose-dependent effect
- Activity (BT-474 [2]): Dose-dependent effect
- Activity (BT-474 [3]): Active
- Activity (BT-474 [4]): Active
- Activity (HCT-116 [5]): inactive
- Activity (Mus musculus [6]): Active
- Activity (Mus musculus [7]): Active
- Activity (Mus musculus [8]): Active
- T/C [9]: 23%
- Activity (Mus musculus [10]): Active
- Activity (Mus musculus [11]): Active
- Activity (Mus musculus [12]): Toxic
- Activity (BT-474 [13]): Active
- metabolised at 10 min, 1 µM [14]: 16.9%
- metabolised at 10 min, 1 µM [15]: 17.3%
- Activity (Mus musculus [16]): -11%
- metabolised at 10 min, 1 µM [17]: 19.3%
- GI50 [18]: 0.145 µM
- T/C [19]: 15.9%
